MrgX1 antagonist = human MrgX1 receptor antagonism, primary screen | Q96LB2 | MRGX1-HEK293 calcium flux, Fluo-4, BAM8-22 antagonism; stronger effect = lower value | B-score at 10 µM | hit rate 1.3% among 310,000 | AID 588676;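 active means calcium-response B-score plate-corrected more than 3 library SD below zero, starting fluorescence within 5 deviations, no agonist response on first addition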;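 further: peak minus trough fluorescence over baseline after final BAM8-22 challenge near maximal dose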
Target sequence (Q96LB2 whole entry, looked up): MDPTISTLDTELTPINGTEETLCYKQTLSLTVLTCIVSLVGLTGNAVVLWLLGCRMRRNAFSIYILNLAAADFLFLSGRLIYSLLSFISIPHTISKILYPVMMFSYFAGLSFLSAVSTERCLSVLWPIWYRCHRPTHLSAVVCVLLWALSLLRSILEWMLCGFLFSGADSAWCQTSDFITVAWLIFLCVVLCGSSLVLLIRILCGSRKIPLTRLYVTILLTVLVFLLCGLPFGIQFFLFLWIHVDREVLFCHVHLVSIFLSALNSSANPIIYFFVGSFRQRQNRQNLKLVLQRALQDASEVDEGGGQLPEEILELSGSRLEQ
RGS4 act = potentiators or activators of RGS4; HEK293 M3R/inducible RGS4, carbachol calcium flux Fluo4; stronger effect = lower value; B-score at 10 µM; hit rate 0.92% among 310,000;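 active means B-score of the integrated calcium signal more than 4 SD below the library mean, with starting fluorescence not abnormally high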;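 further: negative B-score means reduced calcium response which marks RGS4 activation or potentiation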
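System: HEK293 FlpIn-TREx cells, stable M3R, doxycycline-inducible RGS4. Timing: overnight RGS4 induction, 30 min dye load 37 °C, 20 min compound RT. Also added: carbachol, ECmax concentration. Measured by: Fluo4 fluorescence kinetic imaging of calcium. Evaluation: integrated calcium ratio converted to B score.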
MrgX1 agonist = activates human MrgX1 receptor signaling. hit rate 0.44% among 310,000. B-score at 10 µM. Q96LB2. AID 588627. MrgX1-HEK293 cells, Fluo-4 calcium fluorescence, agonist mode; stronger effect = higher value;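 active means calcium response B-score plate-corrected fluorescence ratio at least 3 library SD, with starting fluorescence B-score inside 5 SD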
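Material: HEK293 cells stably expressing human MrgX1 receptor | Quantity: 15,000 cells per well | Times: Cells plated overnight, dye loaded 0.5 h 37 °C, 0.5 h room temperature | Measured by: Kinetic Fluo-4 NW fluorescence of intracellular calcium | Control set: Positive and negative controls per plate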
MrgX1 allo act = allosterically activates human MrgX1 receptor signaling; B-score at 10 µM; MrgX1-HEK293, Fluo-4 calcium flux, FDSS; stronger effect = higher value; hit rate 0.63% among 310,000;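 active means plate-corrected calcium response at least 3 library SD above typical, normal starting fluorescence, not activating the receptor alone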;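 further: compound read alongside a low EC10 to EC30 dose of BAM8-22 agonist; peak minus trough fluorescence over baseline measured at the second addition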
RGS4 block = human RGS4 inhibition | P49798 | HEK293 M3R/RGS4 inducible, Fluo-4 calcium flux; stronger effect = higher value; triggered by carbachol at its EC20 | B-score at 10 µM | hit rate 0.45% among 310,000 | AID 463165;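 active means B-score, a plate-corrected calcium signal, over three deviations above library mean, with baseline fluorescence within five deviations of library mean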;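 further: RGS4 expression induced by doxycycline in cells with stable M3 receptor; B-score is computed from the integrated fluorescence ratio over baseline after carbachol; higher B-score means a larger calcium signal and so more RGS4 inhibition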
Target sequence (P49798 whole entry, looked up): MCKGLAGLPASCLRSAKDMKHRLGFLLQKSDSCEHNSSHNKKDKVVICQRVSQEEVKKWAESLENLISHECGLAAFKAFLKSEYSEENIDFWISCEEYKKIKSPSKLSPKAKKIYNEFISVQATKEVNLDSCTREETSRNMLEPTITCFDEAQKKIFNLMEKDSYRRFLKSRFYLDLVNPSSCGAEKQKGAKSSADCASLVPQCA
PHOSPHO1 block = PHOSPHO1 (human) inhibition; recombinant PHOSPHO1, absorbance phosphatase assay; AID 1565; Q8TCT1; inhibition, % at 13.3 µM; hit rate 1.1% among 290,000; in the data active means inhibition above about 60%
MrgX1 PAM conf = human MrgX1 positive allosteric modulation, re-confirmation | shares compounds with MrgX1 allo act | MrgX1-HEK293, Fluo-4 calcium fluorescence, FDSS | activation (ratio percentage), % at 10 µM | hit rate 13% among 1,200;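 active means ratio at least 3 SD above the weak peptide control, stable starting fluorescence, no direct agonism earlier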;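 further: compound followed by low BAM8-22 agonist challenge near EC20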
HEK293 Ca flux = activity in parental HEK293 cells lacking MrgX1; shares compounds with MrgX1 antagonist; Fluo-4 calcium fluorescence, FDSS; fluorescence ratio F(max-min)/F0 at 10 µM; hit rate 2% among 4,000; AID 624111;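 active means duplicate-averaged calcium fluorescence ratio at least three times the standard deviation of buffer wells, a nonspecific response in parental cells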
HEK293 Ca counter = activity in parental HEK293 cells without MrgX1. shares compounds with MrgX1 antagonist. fluorescence ratio F(max-min)/F0 at 10 µM. parental HEK293 calcium flux, Fluo-4 fluorescence ratio; stronger effect = higher value. hit rate 0.4% among 4,000;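 active means calcium fluorescence ratio, averaged over duplicates, at least 3 SD of the buffer-well ratio, meaning a nonspecific response in receptor-free cells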;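 further: untransfected parental HEK293 lacking MrgX1 used as counterscreen for MrgX1 allosteric activators; fluorescence change taken during the second addition on a kinetic imager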
HEK293 Ca cntr2 = counter-screen for MrgX1 activators: effect in parental HEK293 cells; fluorescence ratio F(max-min)/F0 at 10 µM; Fluo-4 calcium fluorescence (FDSS); stronger effect = higher value; AID 624115; hit rate 8.7% among 4,000; shares compounds with MrgX1 antagonist;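 active means calcium fluorescence ratio at least three times the spread of buffer wells, meaning a non-specific response in parental cells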
Large screens that a line does not name were inactive (follow-up assays come after a bar, where shown). Shown are actives, neighbours in structure and some others; about 4.5% of the full set was active somewhere.

Cc1ccc2c(c1)C(=O)C(=O)N2CC(=O)Nc1ccccc1NC(=O)c1ccccn1	MrgX1 allo act 15 | MrgX1 PAM conf inactive | HEK293 Ca flux inactive | HEK293 Ca counter inactive | HEK293 Ca cntr2 inactive
COCC1CCCN(C(=O)c2ccc3nc(Cc4cccc(Cl)c4)oc3c2)C1 (stereo not drawn)	none
Cc1cc(-c2ccc(C(C)C)c(S(=O)(=O)N3CCOc4ccccc43)c2)on1	none
CN(C)S(=O)(=O)c1ccc(Cl)c(NC(=O)COC(=O)CN2C(=O)C3CCCCC3C2=O)c1 (stereo not drawn)	MrgX1 allo act 9 | MrgX1 PAM conf inactive | HEK293 Ca flux inactive | HEK293 Ca counter inactive | HEK293 Ca cntr2 inactive
CC(NC(=O)c1ccc(N)cc1)c1ccccc1 (stereo not drawn)	MrgX1 allo act 7.4 | MrgX1 PAM conf inactive | HEK293 Ca flux inactive | HEK293 Ca counter inactive | HEK293 Ca cntr2 inactive
Nc1ccccc1C(=O)NC12CC3CC(CC(C3)C1)C2	MrgX1 allo act 10 (no result: PHOSPHO1 block) | MrgX1 PAM conf inactive | HEK293 Ca flux inactive | HEK293 Ca counter inactive | HEK293 Ca cntr2 inactive
Cc1ccc(S(=O)(=O)N(C)C)cc1NC(=O)CCc1ccccc1	none
CC1(C)Cc2c(sc3c2c2ncnn2c2nnc(SCC(=O)NCc4ccco4)n32)CO1	none
CC1Cc2ccccc2N1C(=O)C1CCCN(S(=O)(=O)c2cccc3cccnc23)C1 (stereo not drawn)	MrgX1 allo act 8.9 (no result: RGS4 act, RGS4 block) | MrgX1 PAM conf 8.6% | HEK293 Ca flux inactive | HEK293 Ca counter inactive | HEK293 Ca cntr2 inactive
COc1ccc(CCNC(=O)c2csc3c2CCCC3)cc1	none
CS(=O)(=O)N(CC(=O)N1CCN(c2cccc(Cl)c2)CC1)C1CCCCC1	none
CCc1[nH]nc2c1C(c1ccc(C)o1)C(C#N)=C(N)O2 (stereo not drawn)	MrgX1 allo act 7.6 | MrgX1 PAM conf inactive | HEK293 Ca flux inactive | HEK293 Ca counter inactive | HEK293 Ca cntr2 inactive
O=[N+]([O-])c1ccc(NC(=S)N2CCN(c3ccccc3)CC2)cc1	none
CCOC(=O)c1c(C)[nH]c(C)c1C(=O)COC(=O)c1c(OC)cccc1OC	MrgX1 allo act 7.1 | MrgX1 PAM conf inactive | HEK293 Ca flux inactive | HEK293 Ca counter inactive | HEK293 Ca cntr2 inactive
COc1cccc(C(=O)COC(=O)CCC(=O)c2ccccc2)c1	none
O=C(c1ccc(Cl)cc1)C1CCCN(Cc2cccn2-c2cccnc2)C1 (stereo not drawn)	MrgX1 allo act 7.52 | MrgX1 PAM conf inactive | HEK293 Ca flux inactive | HEK293 Ca counter inactive | HEK293 Ca cntr2 inactive
CC(Oc1ccc(-c2ccccc2)c(F)c1)c1ccn(S(=O)(=O)c2ccc(F)cc2)n1 (stereo not drawn)	none
CC(=O)Cn1nnc2sc(-c3ccccc3)cc2c1=O	none
Cc1sc2nc(SCC(=O)NCc3ccco3)n(C)c(=O)c2c1C	none
CC(C)N(C(C)C)S(=O)(=O)c1ccc(N2CCc3ccccc3C2)nc1	RGS4 act -7.1, MrgX1 allo act 8.37 | MrgX1 PAM conf inactive | HEK293 Ca flux inactive | HEK293 Ca counter inactive | HEK293 Ca cntr2 inactive
O=C(C1CCCO1)N1CCN(S(=O)(=O)c2ccc(Cl)cc2)CC1 (stereo not drawn)	MrgX1 allo act 15 | MrgX1 PAM conf inactive | HEK293 Ca flux inactive | HEK293 Ca counter inactive | HEK293 Ca cntr2 inactive
COc1ccc(-c2nc(=S)[nH][nH]2)cc1OC	none
C=C(C)COc1ccc(-c2[nH]ncc2-c2ccccc2)c(O)c1	MrgX1 allo act 16 | MrgX1 PAM conf 14% | HEK293 Ca flux inactive | HEK293 Ca counter inactive | HEK293 Ca cntr2 inactive
